From PubChem BioAssay
Sampled rows, rich in hits. Any-hit rate of the full collection: about 1.7%.
PfHsp90 set2: inhibits growth of yeast expressing Plasmodium falciparum Hsp90; AID 504621; 310,000 compounds, 0.32% hits; inhibition, % at 9.4 µM; S. cerevisiae expressing PfHsp90, BacTiter-Glo ATP, 48 h; yeast lacking PDR1 and PDR3 efflux regulators;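 active = every replicate shows inhibition above about 80%, whatever the replicate mean, limit read from the data; inconclusive = mean inhibition reaches the set limit but some replicate falls short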
SKKanGAS inh: blocks kanamycin growth of S. pyogenes SKKanGAS strain | inhibition, % at 7.5 µM | BacTiter-Glo, 6 h | 300,000 compounds, 1.3% hits;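 active = mean replicate score, as percent of positive control median, at least 50; inconclusive = mean below 50 but one replicate at or above 50; inactive = mean and every replicate below 50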;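 also: strain carries kanamycin resistance gene driven by streptokinase promoter and grows in 40 µg/ml kanamycin; loss of luminescence reflects streptokinase promoter inhibition or plain growth inhibition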
Rtt109 Vps75: blocks Candida albicans Rtt109/Vps75 acetyltransferase activity; Q5AAJ8; purified Rtt109/Vps75, ThioGlo CoA-SH fluorescence, 4 h; inhibition, % at 34.9 µM; 330,000 compounds, 0.16% hits;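 active = inhibition of at least 50% in every replicate; inconclusive = best replicate reaches 50% inhibition but some replicates fall short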
Target sequence (Q5AAJ8 whole entry, looked up): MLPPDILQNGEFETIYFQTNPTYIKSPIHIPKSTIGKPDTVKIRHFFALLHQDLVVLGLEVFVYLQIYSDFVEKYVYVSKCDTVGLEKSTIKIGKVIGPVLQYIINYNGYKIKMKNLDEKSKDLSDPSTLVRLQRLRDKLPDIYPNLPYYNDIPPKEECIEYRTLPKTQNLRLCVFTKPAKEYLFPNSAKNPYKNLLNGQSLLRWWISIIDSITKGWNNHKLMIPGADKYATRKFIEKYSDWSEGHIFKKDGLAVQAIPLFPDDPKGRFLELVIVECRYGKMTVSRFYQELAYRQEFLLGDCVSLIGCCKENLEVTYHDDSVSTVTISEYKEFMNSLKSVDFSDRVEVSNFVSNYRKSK
CSC inhib: cancer stem cell inhibition; inhibition, % at 7.5 µM; 300,000 compounds, 1.1% hits; cancer stem cell-like cells viability, luminescence; AID 2717; in the data active = inhibition above about 75%; inconclusive = no clear call, values can overlap the other calls; tested in HMLE shEcad cells
FN deposit inh: fibronectin deposition inhibition | AH1F fibroblasts, Alexa488-fibronectin deposition fluorescence, overnight | inhibition, % at 12.6 µM | 350,000 compounds, 0.086% hits;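 active = mean inhibition across replicates of 30% or more, regardless of how many single replicates reach that level; inconclusive = mean under 30% yet at least half of replicates reach 30%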
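Schedule: 1 h cell adhesion before compound, then overnight fibronectin incubation; test system: AH1F fibroblast monolayer depositing Alexa488-labelled fibronectin into matrix; quantity: 10000 AH1F cells per well; probe or stimulus: fluorescent fibronectin at 24 nM final; signal: fluorescence, ex 485 nm, em 525 nm; evaluation: percent inhibition as loss of matrix-bound fibronectin fluorescence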
PglD inh: inhibitors of Campylobacter jejuni PglD acetyltransferase. purified PglD enzyme, DTNB colorimetric CoA detection. inhibition, % at 12.5 µM. 360,000 compounds, 0.098% hits. AID 602405; in the data active = inhibition above about 16%, passing the limit was not always enough; inconclusive = no clear call, values can overlap the other calls
A number is an active result; i = inactive; ? = inconclusive; nt = not tested or not shown.

SMILES	PfHsp90 set2	SKKanGAS inh	Rtt109 Vps75	CSC inhib	FN deposit inh	PglD inh
Cc1noc(C)c1NC(=O)N(C)C[C@H]1Oc2c(NS(=O)(=O)c3cn(C)cn3)cccc2C(=O)N([C@@H](C)CO)C[C@@H]1C	nt	nt	nt	nt	i	i
O=C(C[C@H]1C=C[C@@H](NC(=O)C2CCC2)[C@@H](CO)O1)NC1CCC1	nt	nt	nt	nt	nt	i
C=C(C)CNC(=S)NNC(=O)CCn1c2cc(Cl)ccc2c2ccc(Cl)cc21	i	i	i	i	i	i
Cc1ccc(-c2n[nH]c3c2CCC3)cc1	i	55	i	i	i	i
CCCN(CC(=O)Nc1cc(Cl)cc(Cl)c1)CC(=O)Nc1ccc(F)c(F)c1F	i	82	i	nt	i	i
Cc1[nH]n(-c2ccccc2)c(=O)c1N=Nc1c(O)cc(S(=O)(=O)N(C)C)c2ccccc12	i	85	i	i	i	i
COc1ccc(S(=O)(=O)Nc2ccc3c(c2)C(=O)N([C@@H](C)CO)C[C@H](C)[C@H](CN(C)S(=O)(=O)c2c(C)noc2C)O3)cc1	nt	nt	nt	nt	nt	i
C#CCOCCOCCOCCNc1nc(N2CCN(C(=O)C([C@@H](C)O)n3cc([C@@H](N)CCCCN)nn3)CC2)nc(N2CCN(C(=O)[C@H](CCCCN)n3cc([C@@H](N)CC(N)=O)nn3)CC2)n1 (some centres undefined)	i	nt	90.9	i	i	i
O=C(NNC(=O)c1cc2cc(Br)ccc2oc1=O)c1ccc(O)cc1O	i	i	i	77.0	i	nt
COc1ccccc1Sc1nc(-c2ccccn2)ncc1OC	i	83.0	i	i	i	nt
COc1ccc2ccc3c(c2c1)N=C[C@]1(O3)N(C)c2ccccc2C1(C)C	i	56	i	i	nt	i
COc1cccc(C#Cc2cnc3c(c2)C(=O)N([C@H](C)CO)C[C@H](C)[C@@H](CN(C)C(=O)C2CC2)O3)c1	nt	nt	nt	nt	nt	i
Cc1noc(C)c1S(=O)(=O)Nc1ccc2c(c1)C(=O)N([C@@H](C)CO)C[C@H](C)[C@@H](CN(C)C(=O)Nc1ccc3c(c1)OCO3)OCCCC[C@@H](C)O2	nt	nt	nt	nt	nt	i
O=C(CCC(=O)N1CCN(c2ccc(O)cc2)CC1)c1ccc(Br)cc1	nt	i	nt	101	nt	nt
CCNC(=O)Nc1ccc2c(c1)C(=O)N(C)[C@H]1CC[C@@H](CC(=O)NCc3cccc(F)c3)O[C@@H]1CO2	nt	nt	nt	nt	i	i
CCc1ccc(OCC(=O)NC(NC(=S)Nc2ccc(C)cc2C)C(Cl)(Cl)Cl)cc1 (centres undefined)	nt	68	i	i	nt	i
O=C(OCc1csc(Nc2ccccc2)n1)c1ccc(Cl)cc1	i	54.8	i	nt	i	nt
Cc1noc(C)c1C(=O)NNc1ccc(C(C)C)cc1	i	i	i	i	i	i
C[C@H](CO)N1C[C@H](C)[C@@H](CN(C)S(C)(=O)=O)Oc2ccc(NC(=O)Cc3cn(C)c4ccccc34)cc2CC1=O	nt	nt	nt	nt	nt	i
COc1ccc(NC(=O)c2cc(S(=O)(=O)NCC3COc4ccccc4O3)ccc2F)cc1 (centres undefined)	i	i	i	i	i	i
C#CCOCCOCCOCCNc1nc(N2CCN(C(=O)CCCCCCCCCCNC(=O)Cn3cc(CCCCCN)nn3)CC2)nc(N2CCN(C(=O)CCCCCCCCCCNC(=O)[C@H]([C@@H](C)CC)n3cc(CCCCN=C(N)N)nn3)CC2)n1	i	nt	?	161.3	nt	i
O=C(CNC(=O)c1ccccc1)N/N=C/c1cc(Br)ccc1O	i	i	i	i	i	i
COc1ccc(NC(=O)N(C)C[C@@H]2OCc3cn(nn3)CCCC(=O)N([C@H](C)CO)C[C@@H]2C)c(OC)c1	nt	nt	nt	nt	i	i
O=S(=O)(Nc1ccc2oc(-c3ccccc3)nc2c1)c1ccccc1	i	i	nt	i	nt	i
Cc1ccc(Cc2cnc(N3C(=N)SC(C)C3=O)s2)cc1 (centres undefined)	nt	90	i	i	i	nt
SMILES	PfHsp90 set2	SKKanGAS inh	Rtt109 Vps75	CSC inhib	FN deposit inh	PglD inh
CN(/N=C/c1cc(Cl)cc(Cl)c1O)C(=S)NC(C)(C)C	i	i	i	100	i	nt
O=C(Nc1nnc(-c2ccccn2)o1)c1cccc(Br)c1	i	67.0	i	i	i	i
COc1ccc(Nc2ccnc3ccccc23)cc1	i	i	i	i	nt	nt
COC(=O)C1C(=O)C2=C(CC1C)NC(=O)CC2c1cccc(C)c1 (centres undefined)	i	i	i	101.0	nt	nt
COc1ccc(/C=C/C(=O)O)cc1S(=O)(=O)NCc1ccco1	i	i	50.2	i	i	nt
O=C(NCCN1CCCCC1)Nc1ccc([N+](=O)[O-])cc1	i	i	51	nt	i	i
CC(C)C(c1nnnn1Cc1ccccc1)N(Cc1ccco1)Cc1cccs1 (centres undefined)	i	i	i	i	nt	i
CC(=O)NNC(=S)NC(=O)C(c1ccccc1)c1ccccc1	i	61	i	i	i	nt
C[C@H]1CN([C@@H](C)CO)C(=O)c2cc(NC(=O)Nc3ccc(F)cc3)ccc2O[C@H]1CN(C)S(C)(=O)=O	nt	nt	nt	nt	nt	i
C[C@@H]1CN([C@@H](C)CO)C(=O)c2cccc(NC(=O)Nc3ccc(C(F)(F)F)cc3)c2O[C@@H]1CN(C)C(=O)Nc1cccc2ccccc12	nt	nt	nt	nt	36	i
CO[C@@H]1CN(C)C(=O)c2cc(NC(=O)Nc3cccc(F)c3)ccc2OC[C@@H](C)N(C(=O)C2CC2)C[C@H]1C	nt	nt	nt	nt	i	i
COc1ccc(CN(C)C(=O)c2cc(S(=O)(=O)N3CCCCCC3)ccc2OC)cc1OC	i	i	57	nt	nt	i
CCC(=O)NC(c1cccs1)c1cc([N+](=O)[O-])c2cccnc2c1O (centres undefined)	i	i	i	109.3	i	i
O=C(N[C@H]1CC[C@H](CC(=O)N2CCc3ccccc3C2)O[C@H]1CO)C1CC1	nt	nt	nt	nt	i	i
Cc1cc(NC(=O)c2cc(-c3ccncc3)nc3ccccc23)ccc1Br	i	nt	i	86	nt	i
Cc1cccc(Cc2cnc(N3C(=N)SC(c4ccccc4)C3=O)s2)c1 (centres undefined)	i	106	i	i	i	nt
CCC(=O)N1C[C@@H](C)[C@H](OC)CN(C)C(=O)c2cc(NC(=O)C3CCCCC3)ccc2OC[C@@H]1C	nt	nt	nt	nt	i	i
Cc1cccc(C(=O)OC2CCN(C)CC2)c1	i	i	i	i	i	nt
CC(=O)N1CCc2cc(S(=O)(=O)N3CCc4ccccc43)ccc21	i	52	i	i	i	i
